Results: ChEMBL document CHEMBL5614377, “Structure-based mapping of the histone-binding pocket of KDM4D using functionalized tetrazole and pyridine core compounds” (Eur J Med Chem, 2024)

Tests used:
[1] = target: T1, Lysine-specific demethylase 4D (Homo sapiens, UniProt Q6B0I6); test: Binding affinity to N-terminal His-6-tagged human KDM4D catalytic domain (1 to 342 residues) assessed as dissociation constant by isothermal titration calorimetry analysis
T1 sequence (Q6B0I6 whole entry): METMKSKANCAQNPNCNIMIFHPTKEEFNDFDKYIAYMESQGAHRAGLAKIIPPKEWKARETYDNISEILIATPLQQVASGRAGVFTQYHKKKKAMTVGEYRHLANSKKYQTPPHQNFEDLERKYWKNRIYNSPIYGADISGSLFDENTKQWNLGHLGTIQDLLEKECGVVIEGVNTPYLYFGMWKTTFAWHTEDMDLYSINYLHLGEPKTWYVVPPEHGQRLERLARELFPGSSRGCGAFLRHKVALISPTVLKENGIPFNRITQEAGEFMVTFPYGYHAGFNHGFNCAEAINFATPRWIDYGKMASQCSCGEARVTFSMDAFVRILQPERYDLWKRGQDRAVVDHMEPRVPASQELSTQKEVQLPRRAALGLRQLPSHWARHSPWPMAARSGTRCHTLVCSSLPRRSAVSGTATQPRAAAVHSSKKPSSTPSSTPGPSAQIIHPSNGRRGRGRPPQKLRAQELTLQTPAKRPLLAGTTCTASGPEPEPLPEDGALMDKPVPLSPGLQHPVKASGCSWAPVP
In short: (§1)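 Human KDM4D catalytic domain (residues 1–342) expressed with N-terminal His6-tag, purified by metal affinity chromatography; tag removed by TEV protease for affinity tests, then size-exclusion. Protein concentration measured by A280. ITC at 20 °C in 10 mM HEPES pH 7.5, 0.5 M NaCl, 5% glycerol, 1 mM TCEP. Ligands diluted from DMSO stocks to 0.4–1% final DMSO, with protein DMSO-matched. Ligand titrated into protein in the cell in 13 or 19 injections of 2–3 μL, 180 s spacing, 5 s filter. Two or three runs per ligand. Thermodynamic parameters obtained by baseline adjustment, peak integration, heat normalization per mole of ligand, and fitting.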

[2] = target: T2, Lysine-specific demethylase 4D (Homo sapiens) (UniProt Q6B0I6); test: Binding affinity to N-terminal His-6-tagged human KDM4D catalytic domain (1 to 342 residues) assessed as change in enthalpy by isothermal titration calorimetry analysis; in short: as §1
T2 sequence (whole entry): T1 sequence (Q6B0I6 whole entry)

[3] = target: T2, Lysine-specific demethylase 4D (Homo sapiens); test: Binding affinity to N-terminal His-6-tagged human KDM4D catalytic domain (1 to 342 residues) assessed as change in entropy by isothermal titration calorimetry analysis; in short: as §1
[4] = target: T2, Lysine-specific demethylase 4D (Homo sapiens); test: Binding affinity to N-terminal His-6-tagged human KDM4D catalytic domain (1 to 342 residues) assessed as change in gibbs free energy by isothermal titration calorimetry analysis; in short: as §1

| SMILES | Kd [1] | deltaH [2] | -TdeltaS [3] | deltaG [4] |
| --- | --- | --- | --- | --- |
| CS(=O)(=O)NCCNc1cc(C(=O)O)ccn1 | 35.5 µM | -4.6 kcal/mol | -1.35 kcal/mol | -5.97 kcal/mol |
| O=C(O)c1ccnc(NCCCO)c1 | 55.9 µM | -1.65 kcal/mol | -4.05 kcal/mol | -5.7 kcal/mol |
| NNC(=O)[C@H](NC(=O)CCCCc1ccccc1)c1nnn[nH]1 | 509 µM | 8.5 kcal/mol | -12.9 kcal/mol | -4.42 kcal/mol |
| O=C(NO)c1cc(-c2nnn[nH]2)ccn1 | 0.55 µM | 5.3 kcal/mol | -13.7 kcal/mol | -8.4 kcal/mol |
